Measured values pooled from the literature.
Protocols differ between the studies behind these lines. ≈ marks a conversion by molar mass, not a printed value.
Organism: Escherichia coli

For CC1(C)S[C@@H]2[C@H](NC(=O)[C@H](N)c3ccccc3)C(=O)N2[C@H]1C(=O)O, the inhibition zone was 15 mm (microbial growth, well diffusion; ATCC35218; 60000 µg/mL).
The MIC of COC(=O)c1cc(-c2cccc(NC(=O)Nc3cc(Cl)ccc3Cl)c2)on1 is reported as over 64 µg/mL (microbial growth, broth dilution; ATCC25922).
Cc1cc(/C=C2\Sc3ccccc3N2CCCN2CCC(C)CC2)c2ccccc2[n+]1C.[I-] has an MIC of 1 µg/mL (microbial growth, broth dilution; ATCCBAA2469).
With COc1c(N2C[C@@H]3CCCN[C@@H]3C2)c(F)cc2c(=O)c(C(=O)O)cn(C3CC3)c12 the MIC90 was 0.06 µg/mL (≈ 0.149 µM) (microbial growth).
The MBC of O=C(O)c1cn(C2CC2)c2cc(N3CCNCC3)c(F)cc2c1=O is reported as 0.019 µg/mL (≈ 0.0573 µM) (microbial killing).
C[C@H]1NCc2cc(-c3ccc4c(=O)c(C(=O)O)cn(C5CC5)c4c3OC(F)F)ccc21 gave an MIC90 of 0.25 µg/mL (≈ 0.586 µM) (microbial growth, broth dilution).
With CCC(CCCCCCCCCCc1cc(O)cc(O)c1)C(C)C (stereo not shown) the IC50 was 34.3 µM (microbial growth).
For COC(=O)c1cc(-c2cccc(NC(=S)Nc3ccc(Cl)cc3)c2)on1, the MIC was over 64 µg/mL (microbial growth, broth dilution; ATCC25922).
CC(C)C(C)CCCCCCCCCCCc1cc(O)cc(O)c1 (stereo not shown) has an IC50 of 50.2 µM (microbial growth).
The MIC of COC(=O)c1cc(-c2ccc(NC(=O)Nc3ccc(Cl)c(Cl)c3)cc2)on1 is reported as over 64 µg/mL (microbial growth, broth dilution; ATCC25922).
For CCCCCCCCCCCC(=O)OC[C@H]1O[C@@H](n2cc(C)c(=O)[nH]c2=O)C[C@@H]1O, the MBC was 16 µg/mL (≈ 37.7 µM) (microbial killing, broth dilution).
For COC(=O)c1cc(-c2cccc(NC(=O)Nc3ccc(F)c(F)c3)c2)on1, the MIC was over 64 µg/mL (microbial growth, broth dilution; ATCC25922).
With CC(C)CCCCCCCCCCCCc1cc(O)cc(O)c1 the IC50 was 78.1 µM (microbial growth).
